Measured values as given in ChEMBL document CHEMBL4425169 (ACS Med Chem Lett, 2016).

Legend:
Rattus norvegicus [1] = experiment: Antihypertensive activity in spontaneously hypertensive rat assessed as reduction in systolic blood pressure at 10 mg/kg via oral gavage qd administered for 4 days measured on day 4 by telemetry (reference value: 2.5 +/- 2.2 mmHg); format: functional
Cytochrome P450 3A4 = Cytochrome P450 3A4 (Homo sapiens, UniProt P08684); experiment: Reversible inhibition of human CYP3A4; format: ADME
Cytochrome P450 3A4, sequence (P08684 whole entry): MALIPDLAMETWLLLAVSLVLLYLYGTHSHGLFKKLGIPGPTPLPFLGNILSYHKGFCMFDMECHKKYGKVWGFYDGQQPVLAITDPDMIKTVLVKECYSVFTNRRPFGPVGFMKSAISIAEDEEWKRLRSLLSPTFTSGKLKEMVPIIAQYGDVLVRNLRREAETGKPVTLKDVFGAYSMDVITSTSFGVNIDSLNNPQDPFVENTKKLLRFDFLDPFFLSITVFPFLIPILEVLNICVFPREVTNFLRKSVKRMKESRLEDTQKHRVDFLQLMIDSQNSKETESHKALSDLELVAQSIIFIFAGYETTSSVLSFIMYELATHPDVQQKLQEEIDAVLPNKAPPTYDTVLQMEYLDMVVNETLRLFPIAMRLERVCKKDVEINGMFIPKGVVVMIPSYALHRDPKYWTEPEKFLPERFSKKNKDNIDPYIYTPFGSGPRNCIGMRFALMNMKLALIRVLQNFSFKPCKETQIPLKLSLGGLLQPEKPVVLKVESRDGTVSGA

[2] = Drug metabolism in monkey hepatocytes assessed as oxidation at 1 uM measured at 120 mins; format: ADME, cell-based, Macaca mulatta, Hepatocyte; conditions: rhesus monkey, 2 h
Rattus norvegicus [3] = experiment: Natriuretic activity in Sprague-Dawley rat at 3 mg/kg via oral gavage administered 30 mins prior to void induction by loading saline measured upto 4 hrs relative to vehicle treated control; format: functional
Procedure, shortened: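 Acute 4 h diuresis/natriuresis study in SD rats given a single oral dose, n = 5 per group. Urinary sodium output is expressed as fold increase over vehicle-treated animals, with significance tested against vehicle.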

[4] = target: Voltage-gated inwardly rectifying potassium channel KCNH2 (Homo sapiens, UniProt Q12809); experiment: Displacement of [35S]MK-499 from human ERG
Voltage-gated inwardly rectifying potassium channel KCNH2, sequence (Q12809 whole entry): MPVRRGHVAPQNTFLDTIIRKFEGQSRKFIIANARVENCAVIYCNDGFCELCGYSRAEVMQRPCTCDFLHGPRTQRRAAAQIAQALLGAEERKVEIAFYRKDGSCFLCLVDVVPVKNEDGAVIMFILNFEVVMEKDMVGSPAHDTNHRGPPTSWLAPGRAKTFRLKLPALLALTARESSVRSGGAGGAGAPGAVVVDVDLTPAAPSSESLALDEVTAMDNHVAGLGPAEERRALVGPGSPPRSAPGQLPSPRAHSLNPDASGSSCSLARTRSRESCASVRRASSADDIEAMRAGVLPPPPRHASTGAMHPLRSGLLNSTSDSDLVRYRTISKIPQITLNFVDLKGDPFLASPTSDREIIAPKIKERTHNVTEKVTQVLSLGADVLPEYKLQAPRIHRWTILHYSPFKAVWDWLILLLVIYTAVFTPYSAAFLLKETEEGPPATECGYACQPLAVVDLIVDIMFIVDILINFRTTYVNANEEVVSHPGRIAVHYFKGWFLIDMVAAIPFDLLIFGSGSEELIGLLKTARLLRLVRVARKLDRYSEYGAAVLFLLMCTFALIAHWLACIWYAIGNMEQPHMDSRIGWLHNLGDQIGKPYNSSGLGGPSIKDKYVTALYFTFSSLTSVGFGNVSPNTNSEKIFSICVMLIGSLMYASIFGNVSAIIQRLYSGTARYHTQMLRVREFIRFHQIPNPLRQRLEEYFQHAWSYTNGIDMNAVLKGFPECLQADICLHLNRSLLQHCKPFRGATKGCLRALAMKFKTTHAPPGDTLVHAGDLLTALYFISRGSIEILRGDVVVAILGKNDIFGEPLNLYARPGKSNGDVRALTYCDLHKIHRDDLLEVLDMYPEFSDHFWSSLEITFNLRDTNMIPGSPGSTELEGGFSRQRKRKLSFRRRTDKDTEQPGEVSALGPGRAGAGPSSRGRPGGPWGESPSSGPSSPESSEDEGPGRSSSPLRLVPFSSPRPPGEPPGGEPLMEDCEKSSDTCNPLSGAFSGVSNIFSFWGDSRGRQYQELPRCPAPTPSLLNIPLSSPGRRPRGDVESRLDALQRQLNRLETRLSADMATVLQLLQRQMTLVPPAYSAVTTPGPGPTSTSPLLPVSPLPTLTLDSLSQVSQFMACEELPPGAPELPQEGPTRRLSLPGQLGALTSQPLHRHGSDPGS

[5] = Drug metabolism in bile duct cannulated rat assessed as lactone hydrolysis; format: ADME
[6] = Half life in rhesus monkey at 1 mg/kg, iv or 2 mg/kg, po; format: ADME, organism-based, Macaca mulatta; conditions: in vivo
[7] = Clearance in rhesus monkey at 1 mg/kg, iv or 2 mg/kg, po; format: ADME, organism-based, Macaca mulatta; conditions: in vivo
[8] = Volume of distribution at steady state in rhesus monkey at 1 mg/kg, iv or 2 mg/kg, po; format: ADME, organism-based, Macaca mulatta; conditions: in vivo, read-out: Vdss
Rattus norvegicus [9] = experiment: Diuretic activity in Sprague-Dawley rat at 0.3 mg/kg via oral gavage administered 30 mins prior to void induction by loading saline measured upto 4 hrs relative to vehicle treated control; format: functional
Procedure, shortened: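 Acute rat diuresis model in male-unspecified Sprague-Dawley rats, single oral dose, urine collected over 4 h. Urine volume, sodium excretion and potassium excretion expressed as fold increase over vehicle-treated controls; n = 5 per group; significance tested against vehicle.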

[10] = Drug metabolism in human hepatocytes assessed as lactone hydrolysis at 1 uM measured at 120 mins; format: ADME, cell-based, Hepatocyte; conditions: read-out: Drug metabolism
Cytochrome P450 2D6 = Cytochrome P450 2D6 (Homo sapiens, UniProt P10635); experiment: Reversible inhibition of human CYP2D6; format: ADME
Cytochrome P450 2D6, sequence (P10635 whole entry): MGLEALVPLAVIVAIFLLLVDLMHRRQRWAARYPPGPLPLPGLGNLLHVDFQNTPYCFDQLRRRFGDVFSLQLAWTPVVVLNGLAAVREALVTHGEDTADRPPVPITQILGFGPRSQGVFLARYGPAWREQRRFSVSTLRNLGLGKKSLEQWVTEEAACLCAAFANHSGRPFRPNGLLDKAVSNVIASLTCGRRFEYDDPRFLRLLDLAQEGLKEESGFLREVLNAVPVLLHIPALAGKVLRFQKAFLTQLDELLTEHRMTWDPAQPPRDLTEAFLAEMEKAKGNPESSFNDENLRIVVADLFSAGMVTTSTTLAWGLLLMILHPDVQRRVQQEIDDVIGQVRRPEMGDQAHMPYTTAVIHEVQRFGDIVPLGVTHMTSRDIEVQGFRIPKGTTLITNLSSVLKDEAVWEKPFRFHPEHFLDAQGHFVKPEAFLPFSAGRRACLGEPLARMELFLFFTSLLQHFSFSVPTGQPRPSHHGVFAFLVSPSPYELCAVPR

Cc1c([C@@H](O)CN2CCN(C[C@H](O)c3ccc4c(c3C)COC4=O)CC2)ccc2c1COC2=O [MK-7145]
Activity (Rattus norvegicus [1]): 19.9 mmHg | IC50 (Cytochrome P450 3A4): > 50 µM | Drug metabolism [2]: 15 to 37% | fold change (FC) (Rattus norvegicus [3]): 8 | IC50 [4]: 23 µM | Drug metabolism [5]: Metabolite_Detected | half-life [6]: 4 h | clearance [7]: 29 mL/min/kg | Vd [8]: 6.7 L/kg | fold change (FC) (Rattus norvegicus [9]): 6.4 | metabolised at 2 h, 1 µM [10]: < 1% | IC50 (Cytochrome P450 2D6): > 50 µM
